Experimental findings from article PMC3115457 (Cellular signalling, 2011) are described below.

One assay addresses Gβγ (Homo sapiens, UniProt P59768+P62873). The assay is classed as binding. Put shortly:
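Biotinylated test peptides were captured on a streptavidin chip (Biacore 2000). Gβγ in 25 mM HEPES pH 8.0 was flowed over at 12.5, 25, 50, 100 and 200 nM at 20 μL/min. KD was obtained by fitting the sensorgrams in Biaevaluation, and residual plots were used to judge the fit.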

For a further assay, the target named is AC2 (Rattus norvegicus, UniProt P26769). In words: Adenylyl cyclase activity assay, basal AC2 activity in Hi5 membranes. The assay is classed as biochemical. An outline of the steps: (§1)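 AC2 came from membranes of Hi5 insect cells infected with recombinant AC2 baculovirus. Stimulants were constitutively active Gαs (Q227L) and Gβγ (Gβ1/His-Gγ2) purified from Hi5 cells. Peptides were tested from 46 nM to 300 μM, pre-incubated with membranes or G proteins, and run alongside control conditions. cAMP was measured radiometrically ([α-32P]ATP→[32P]cAMP) or by Lance kit. Duplicates were used, each repeated ≥2 times. IC50 came from non-linear regression.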
Chain of AC2 (P26769 whole entry): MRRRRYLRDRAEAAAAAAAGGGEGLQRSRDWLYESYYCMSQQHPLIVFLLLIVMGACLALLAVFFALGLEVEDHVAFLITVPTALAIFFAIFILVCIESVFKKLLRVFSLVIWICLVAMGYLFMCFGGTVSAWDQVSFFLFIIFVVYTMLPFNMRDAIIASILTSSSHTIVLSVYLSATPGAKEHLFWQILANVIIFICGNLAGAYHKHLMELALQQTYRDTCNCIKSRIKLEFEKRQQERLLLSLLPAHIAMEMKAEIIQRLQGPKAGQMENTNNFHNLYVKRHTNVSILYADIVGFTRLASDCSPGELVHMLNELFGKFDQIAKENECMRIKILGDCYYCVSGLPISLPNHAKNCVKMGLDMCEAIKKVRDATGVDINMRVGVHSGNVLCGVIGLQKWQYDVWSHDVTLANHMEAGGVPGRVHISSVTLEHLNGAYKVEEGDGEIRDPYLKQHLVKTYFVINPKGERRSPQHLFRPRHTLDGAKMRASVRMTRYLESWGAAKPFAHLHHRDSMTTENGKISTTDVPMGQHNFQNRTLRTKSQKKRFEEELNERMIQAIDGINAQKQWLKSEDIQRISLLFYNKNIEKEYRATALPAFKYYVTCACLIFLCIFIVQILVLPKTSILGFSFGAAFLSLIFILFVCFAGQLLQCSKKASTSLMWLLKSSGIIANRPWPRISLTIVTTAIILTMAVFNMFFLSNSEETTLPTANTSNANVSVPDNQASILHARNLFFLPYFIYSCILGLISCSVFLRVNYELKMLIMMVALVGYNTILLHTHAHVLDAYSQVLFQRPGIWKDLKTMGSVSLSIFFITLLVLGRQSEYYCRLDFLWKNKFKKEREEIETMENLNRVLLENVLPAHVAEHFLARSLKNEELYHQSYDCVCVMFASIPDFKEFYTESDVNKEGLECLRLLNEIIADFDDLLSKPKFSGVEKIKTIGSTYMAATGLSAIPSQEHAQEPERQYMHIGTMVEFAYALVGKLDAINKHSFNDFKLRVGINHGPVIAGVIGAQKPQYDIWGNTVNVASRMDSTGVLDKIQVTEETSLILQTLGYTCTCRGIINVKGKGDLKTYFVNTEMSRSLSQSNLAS

The target of the next assay is Gαs-stimulated AC2 (Rattus norvegicus, UniProt P26769). In words: Adenylyl cyclase activity assay, Gαs stimulation of AC2. The assay is classed as biochemical. Put shortly:
as §1

Assay [1] addresses Gβγ stimulation of Gαs-stimulated AC2 (Homo sapiens, UniProt P59768+P62873). In words: Adenylyl cyclase activity assay, Gβγ stimulation of Gαs-stimulated AC2. The assay is classed as biochemical, Rat. The settings on record: for Gαs/Gβγ stimulation % Max Inhibition: Gβγ stimulation of Gαs-stimulated AC2, cAMP level at 300 μM peptide, peptides 46 nM to 300 μM. An outline of the steps:
as §1
On the technique in general: cAMP levels reflect the balance of adenylyl cyclase and phosphodiesterase activity.

Broadly, the Kd is the equilibrium constant for the complex coming apart. As usually defined, the IC50 is the concentration needed to halve the response being measured.

Ends that are not written are not given here. Peptide text beside a SMILES is read from it. Bounds are passed on as bounds.

Chain of Gαs-stimulated AC2 (P26769 whole entry): as above
Chain of Gβγ stimulation of Gαs-stimulated AC2 (P62873 2-340 limits assumed): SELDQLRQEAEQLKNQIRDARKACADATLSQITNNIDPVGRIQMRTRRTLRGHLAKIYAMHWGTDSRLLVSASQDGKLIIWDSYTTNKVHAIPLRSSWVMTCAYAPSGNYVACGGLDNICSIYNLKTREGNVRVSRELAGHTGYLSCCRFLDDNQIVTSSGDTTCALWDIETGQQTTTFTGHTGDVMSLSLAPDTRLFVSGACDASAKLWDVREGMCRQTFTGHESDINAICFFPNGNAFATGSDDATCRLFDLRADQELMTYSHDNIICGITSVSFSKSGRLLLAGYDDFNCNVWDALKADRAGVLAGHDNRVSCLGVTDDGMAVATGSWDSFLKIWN
Chain of Gβγ stimulation of Gαs-stimulated AC2 (P59768 2-68 limits assumed): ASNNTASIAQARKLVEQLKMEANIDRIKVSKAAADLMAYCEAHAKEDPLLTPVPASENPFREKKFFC
Chain of Gβγ (P62873 2-340 limits assumed): as the sequence (P62873 2-340 limits assumed) above
Chain of Gβγ (P59768 2-68 limits assumed): as the sequence (P59768 2-68 limits assumed) above

`CC[C@H](C)[C@H](NC(=O)[C@@H]1CCCN1C(=O)[C@H](CC(C)C)NC(=O)CNC(=O)[C@H](CO)NC(=O)[C@@H](NC(=O)[C@H](CS)NC(=O)[C@H](Cc1ccc(O)cc1)NC(=O)[C@H](Cc1ccc(O)cc1)NC(=O)[C@@H](N)CS)C(C)C)C(=O)N[C@@H](CO)C(=O)N[C@@H](CC(C)C)C(=O)N1CCC[C@H]1C(=O)N[C@@H](CC(N)=O)C(=O)N[C@@H](Cc1c[nH]cn1)C(=O)N[C@@H](C)C(=O)N[C@@H](CCCCN)C(=O)N[C@@H](CC(N)=O)C(=O)N[C@@H](CS)C(=O)N[C@H](C(=O)N[C@@H](CCCCN)C(=O)N[C@@H](CCSC)C(=O)O)C(C)C` [AC2 C1a (339-360)] (H-CYYCVSGLPISLPNHAKNCVKM-OH) came in with a dissociation constant (Kd) on Gβγ of 0.0405 ± 0.0063 µM. In addition, the IC50 came out at 7.7 µM on AC2, 82.3 µM against Gαs-stimulated AC2 and 5.6 µM in assay [1]. In assay [1] (listed as C1a region), the “Gαs/Gβγ stimulation % Max Inhibition” value stood at 88%.

Consider “ERMIQAIDGINAQKQWLKSEDIQR [AC2 C1b (554-577)]”, for which the IC50 against AC2 was determined as 16.7 µM; at Gαs-stimulated AC2, 36.7 µM; in assay [1], 12.2 µM. Moreover, in assay [1], the “Gαs/Gβγ stimulation % Max Inhibition” value is on record as 11.5%.

Turning to “ISLLFYNKVLEKEYRATALPAFKYY [AC2 C1b (578-602)]”, the Kd at Gβγ turned out to be 0.102 ± 0.014 µM. Besides, the IC50 against AC2 was found to be 38.5 µM; on Gαs-stimulated AC2, 2.5 µM; in assay [1] it was 2.2 µM. Moreover, the “Gαs/Gβγ stimulation % Max Inhibition” value in assay [1] is given as 113.1%; in assay [1] (listed as C1b 578-602) it was more than 100%.

On Gβγ, “MTRYLESWGAAKPFAHL [AC2 C1b (493-509), reference compound]” displayed a Kd of 0.0027 ± 0.0013 µM.

For the compound “MTTENGKISTTDVPMGQHNFQNRTLR-OH [AC2 C1b (515-541)]”, on Gβγ (Biacore SPR, immobilized biotinylated peptide, Gβγ 12.5-200 nM), the “Binding to Gβγ (in words)” value was “did not interact with Gβγ”.

“QEHAQEPERQYMHIGTMVEFAYALVGK [QEHA C2 (956-982), reference compound]”: binding on Gβγ was characterised by a dissociation constant (Kd) of 0.0139 ± 0.0088 µM.

“RYLESWGAAKPFAHLHHRDS [AC2 C1b (495-514)]”: at Gβγ, the Kd was 0.0047 ± 0.0017 µM. Also, the IC50 against AC2 is more than 100 µM; at Gαs-stimulated AC2, 32.9 µM; in assay [1] it was 13.9 µM. Besides, in assay [1], the “Gαs/Gβγ stimulation % Max Inhibition” value came out at 67.0%.
